Test results reported in ChEMBL document CHEMBL3352559, “Synthesis and pharmacological investigation of aralkyl diamine derivatives as potential triple reuptake inhibitors” (Eur J Med Chem, 2014).

What was measured:
[1] = target: Sodium-dependent dopamine transporter (Homo sapiens, UniProt Q01959); assay: Displacement of [3H]BTCP from human DAT at 10 uM relative to control
In short: (§1)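 Outsourced CNS panel of 55 receptor binding assays run by Cerep. Compound tested at 10 μM, the default primary-binding concentration, with inhibition expressed relative to control. Inhibition above 50% taken as a significant effect.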

Salmonella typhimurium [2] = assay: Mutagenic activity in Salmonella typhimurium TA98 assessed as number of reversion mutation at 30 ug/plate; format: toxicity, organism-based; conditions: salmonella enterica subsp. enterica serovar typhimurium
In short: (§2)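 Ames reversion test in Salmonella typhimurium TA98 and TA100, with and without rat liver S9 metabolic activation. Compound was dissolved in DMSO and added at 3–5000 μg/plate. Each dose, vehicle and positive control was plated in triplicate, and revertant colonies were counted.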

Salmonella typhimurium [3] = assay: Mutagenic activity in Salmonella typhimurium TA100 assessed as number of reversion mutation at 3 ug/plate; format: toxicity, organism-based; conditions: salmonella enterica subsp. enterica serovar typhimurium; in short: as §2
[4] = target: Sodium-dependent noradrenaline transporter (Homo sapiens, UniProt P23975); assay: Inhibition of [3H]-NE uptake in human norepinephrine transporter expressed in HEK293 cells by scintillation counting; format: cell-based
Rattus norvegicus [5] = assay: Antidepressant activity in po dosed rat assessed as reduction in immobility time by forced swimming test; format: functional, organism-based
In short: (§3)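 Male rats dosed orally at 5, 10 or 20 mg/kg alongside vehicle and venlafaxine 30 mg/kg PO groups. 1 h post-dose, each rat placed in a glass cylinder (40 cm × 18 cm) holding 15 cm of 25 ± 1 °C water. Immobility time recorded over a 6 min trial; significant main effects followed by post hoc Fisher's test.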

Rattus norvegicus [6] = assay: Antidepressant activity in rat assessed as reduction in immobility time at 5 mg/kg, po by forced swimming test relative to control; format: functional; in short: as §3
[7] = Acute toxicity in KM mouse assessed as survival at 900 mg/kg, po up to 14 days (reference value: 100%); format: organism-based; design: dose 900 mg/kg, route oral; conditions: in vivo
[8] = AUC (0 to time) in Sprague-Dawley rat at 2 mg/kg, po; format: ADME, organism-based; design: dose 2 mg/kg, route oral; conditions: plasma
In short: (§4)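 Male SD rats, fasted overnight until 6 h post-dose. PO group received single 2 mg/kg with heparinized blood sampled at 5, 15, 30 min, 1, 2, 4, 8, 24 h. IV group received single 0.5 mg/kg via femoral vein with sampling at 5, 15, 30 min, 1, 2, 4 h. Plasma stored at -40 °C, quantified by LC/MS/MS; 24 rats per group.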

[9] = Mean residence time in Sprague-Dawley rat at 2 mg/kg, po; format: ADME, organism-based; design: dose 2 mg/kg, route oral; conditions: in vivo
[10] = Tmax in Sprague-Dawley rat at 2 mg/kg, po; format: ADME, organism-based; design: dose 2 mg/kg, route oral; conditions: in vivo
[11] = Cmax in Sprague-Dawley rat at 0.5 mg/kg, iv; format: ADME, organism-based; design: dose 0.5 mg/kg, route intravenous; conditions: in vivo; in short: as §4
[12] = Drug uptake in Sprague-Dawley rat plasma at 0.5 mg/kg iv after 2 hrs; format: ADME, organism-based; design: dose 0.5 mg/kg, route intravenous
In short: (§5)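 Male SD rats, fasted overnight until 6 h post-dose; single 0.5 mg/kg femoral-vein injection; blood drawn into heparin at 5, 15, 30 min, 1, 2 and 4 h; plasma stored at -40 °C; drug levels by LC/MS/MS; noncompartmental parameters.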

[13] = Drug uptake in Sprague-Dawley rat plasma at 0.5 mg/kg iv after 4 hrs; format: ADME, organism-based; design: dose 0.5 mg/kg, route intravenous; in short: as §5
[14] = Ratio of drug level in Sprague-Dawley rat brain to plasma at 0.5 mg/kg iv after 1 hrs; format: ADME, organism-based; design: dose 0.5 mg/kg, route intravenous; conditions: read-out: BPR
[15] = Ratio of drug level in Sprague-Dawley rat brain to plasma at 0.5 mg/kg iv after 4 hrs; format: ADME, organism-based; design: dose 0.5 mg/kg, route intravenous; conditions: read-out: BPR
[16] = target: Adrenergic receptor alpha-1 (Homo sapiens) (UniProt P35348+P25100+P35368); assay: Displacement of [3H]prazosin from alpha1-adrenergic receptor (unknown origin) at 10 uM relative to control
In short: (§6)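 Outsourced CNS receptor panel (55 binding assays); compound tested at 10 μM in primary radioligand binding; specific binding inhibition expressed relative to control, with >50% inhibition taken as a significant effect.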

[17] = target: Beta-1 adrenergic receptor (Homo sapiens) (UniProt P08588); assay: Displacement of [3H]CGP-12177 from human beta1-adrenergic receptor at 10 uM relative to control; in short: as §1
[18] = target: Beta-2 adrenergic receptor (Homo sapiens) (UniProt P07550); assay: Displacement of [3H]CGP-12177 from human beta2-adrenergic receptor at 10 uM relative to control; in short: as §1
[19] = target: Type-1 angiotensin II receptor (Homo sapiens) (UniProt P30556); assay: Displacement of [125I][Sar1,Ile8]-ATII from human angiotensin AT1 receptor at 10 uM relative to control; in short: as §1
[20] = target: D(1A) dopamine receptor (Homo sapiens) (UniProt P21728); assay: Displacement of [3H]SCH23390 from human dopamine D1 receptor at 10 uM relative to control; in short: as §1
[21] = target: Melanocortin receptor 4 (Homo sapiens) (UniProt P32245); assay: Displacement of [125I] NDP-alpha-MSH from human MC4 receptor at 10 uM relative to control; in short: as §1
[22] = target: Muscarinic acetylcholine receptor M1 (Homo sapiens) (UniProt P11229); assay: Displacement of [3H]pirenzepine from human muscarinic M1 receptor at 10 uM relative to control; in short: as §6
[23] = target: Muscarinic acetylcholine receptor M2 (Homo sapiens) (UniProt P08172); assay: Displacement of [3H]AF-DX 384 from human muscarinic M2 receptor at 10 uM relative to control; in short: as §1
[24] = target: Substance-K receptor (Homo sapiens) (UniProt P21452); assay: Displacement of [125I]NKA from human NK2 receptor at 10 uM relative to control; in short: as §1
[25] = target: 5-hydroxytryptamine receptor 1A (Homo sapiens) (UniProt P08908); assay: Displacement of [3H]OHDPAT from human 5-HT1A receptor at 10 uM relative to control; in short: as §1
[26] = target: 5-hydroxytryptamine receptor 1B (Homo sapiens) (UniProt P28222); assay: Displacement of [125I]CYP from human 5-HT1B receptor at 10 uM relative to control; in short: as §1
[27] = target: 5-hydroxytryptamine receptor 7 (Homo sapiens) (UniProt P34969); assay: Displacement of [3H]LSD from human 5-HT7 receptor at 10 uM relative to control; in short: as §1
[28] = target: Vasoactive intestinal polypeptide receptor 1 (Homo sapiens) (UniProt P32241); assay: Displacement of [125I]VIP from human VPAC1 receptor at 10 uM relative to control; in short: as §1
[29] = target: Vasopressin V1a receptor (Homo sapiens) (UniProt P37288); assay: Displacement of [3H]AVP from human V1a receptor at 10 uM relative to control; in short: as §1
Homo sapiens [30] = organism: Homo sapiens; assay: Inhibition of SKca channel (unknown origin) at 10 uM by [125I]apamin binding assay relative to control; in short: as §6
Homo sapiens [31] = organism: Homo sapiens; assay: Inhibition of Na+ channel (unknown origin) at 10 uM by [3H]batrachotoxinin binding assay relative to control
In short: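 Radioligand binding was run at a contract laboratory as part of a 55-target CNS receptor panel. Test concentration was 10 μM. Inhibition of specific binding was expressed relative to control, and inhibition greater than 50% was taken as significant.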

[32] = Clearance in Sprague-Dawley rat at 0.5 mg/kg, iv; conditions: in vivo
[33] = Drug uptake in Sprague-Dawley rat brain at 0.5 mg/kg ip after 0.25 hrs

Chain of Type-1 angiotensin II receptor (Homo sapiens) (P30556 whole entry): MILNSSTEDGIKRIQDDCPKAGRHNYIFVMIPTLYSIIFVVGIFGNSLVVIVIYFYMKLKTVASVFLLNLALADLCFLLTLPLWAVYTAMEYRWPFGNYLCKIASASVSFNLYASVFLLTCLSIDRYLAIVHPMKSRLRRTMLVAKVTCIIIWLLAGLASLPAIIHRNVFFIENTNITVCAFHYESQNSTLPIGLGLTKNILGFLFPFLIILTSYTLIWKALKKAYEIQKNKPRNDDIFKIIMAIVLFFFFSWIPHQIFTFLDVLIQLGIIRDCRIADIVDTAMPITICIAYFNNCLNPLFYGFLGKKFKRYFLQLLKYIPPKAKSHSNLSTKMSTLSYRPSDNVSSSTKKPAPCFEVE
Chain of 5-hydroxytryptamine receptor 1B (Homo sapiens) (P28222 whole entry): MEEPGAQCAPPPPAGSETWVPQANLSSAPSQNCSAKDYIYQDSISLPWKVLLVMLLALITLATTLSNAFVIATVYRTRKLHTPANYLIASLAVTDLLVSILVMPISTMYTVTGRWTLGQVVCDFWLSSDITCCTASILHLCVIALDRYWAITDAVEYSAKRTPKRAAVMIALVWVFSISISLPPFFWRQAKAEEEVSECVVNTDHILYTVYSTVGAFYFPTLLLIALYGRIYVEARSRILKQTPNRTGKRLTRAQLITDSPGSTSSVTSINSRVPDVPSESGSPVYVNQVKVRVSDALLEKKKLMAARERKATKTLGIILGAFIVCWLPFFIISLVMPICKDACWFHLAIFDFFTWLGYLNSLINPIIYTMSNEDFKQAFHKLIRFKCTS
Chain of D(1A) dopamine receptor (Homo sapiens) (P21728 whole entry): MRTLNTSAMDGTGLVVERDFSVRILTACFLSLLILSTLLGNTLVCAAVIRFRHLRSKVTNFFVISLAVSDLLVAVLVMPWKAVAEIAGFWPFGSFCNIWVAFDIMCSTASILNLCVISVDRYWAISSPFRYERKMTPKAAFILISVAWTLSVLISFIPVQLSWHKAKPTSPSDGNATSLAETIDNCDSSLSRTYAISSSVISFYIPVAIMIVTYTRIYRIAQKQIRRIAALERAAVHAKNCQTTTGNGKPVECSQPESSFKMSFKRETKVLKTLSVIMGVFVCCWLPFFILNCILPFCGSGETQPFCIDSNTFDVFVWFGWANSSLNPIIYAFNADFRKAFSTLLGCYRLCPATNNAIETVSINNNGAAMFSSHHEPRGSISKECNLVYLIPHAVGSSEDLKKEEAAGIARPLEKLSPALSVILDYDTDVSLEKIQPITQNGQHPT
Chain of Substance-K receptor (Homo sapiens) (P21452 whole entry): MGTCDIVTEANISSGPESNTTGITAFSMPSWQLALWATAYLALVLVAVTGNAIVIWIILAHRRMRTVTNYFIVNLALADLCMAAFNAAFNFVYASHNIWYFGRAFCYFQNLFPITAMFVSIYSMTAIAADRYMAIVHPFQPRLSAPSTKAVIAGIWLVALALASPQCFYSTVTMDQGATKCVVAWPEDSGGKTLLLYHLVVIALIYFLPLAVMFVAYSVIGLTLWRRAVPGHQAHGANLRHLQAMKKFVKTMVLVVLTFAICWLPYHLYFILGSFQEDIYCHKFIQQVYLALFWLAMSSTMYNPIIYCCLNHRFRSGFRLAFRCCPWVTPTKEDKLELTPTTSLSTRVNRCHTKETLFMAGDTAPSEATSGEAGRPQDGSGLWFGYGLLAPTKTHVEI
Chain of Vasopressin V1a receptor (Homo sapiens) (P37288 whole entry, looked up): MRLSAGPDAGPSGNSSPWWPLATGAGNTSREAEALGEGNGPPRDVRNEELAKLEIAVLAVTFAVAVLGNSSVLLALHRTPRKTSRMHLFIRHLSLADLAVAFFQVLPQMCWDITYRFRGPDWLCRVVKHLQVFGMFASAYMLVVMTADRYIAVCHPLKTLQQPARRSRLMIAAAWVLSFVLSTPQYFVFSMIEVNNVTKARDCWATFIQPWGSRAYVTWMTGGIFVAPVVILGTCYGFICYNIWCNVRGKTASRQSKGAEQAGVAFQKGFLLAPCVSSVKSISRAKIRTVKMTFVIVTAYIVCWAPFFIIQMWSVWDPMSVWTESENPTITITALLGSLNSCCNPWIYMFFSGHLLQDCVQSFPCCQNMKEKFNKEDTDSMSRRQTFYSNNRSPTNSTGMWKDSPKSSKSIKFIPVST
Chain of Beta-1 adrenergic receptor (Homo sapiens) (P08588 whole entry, looked up): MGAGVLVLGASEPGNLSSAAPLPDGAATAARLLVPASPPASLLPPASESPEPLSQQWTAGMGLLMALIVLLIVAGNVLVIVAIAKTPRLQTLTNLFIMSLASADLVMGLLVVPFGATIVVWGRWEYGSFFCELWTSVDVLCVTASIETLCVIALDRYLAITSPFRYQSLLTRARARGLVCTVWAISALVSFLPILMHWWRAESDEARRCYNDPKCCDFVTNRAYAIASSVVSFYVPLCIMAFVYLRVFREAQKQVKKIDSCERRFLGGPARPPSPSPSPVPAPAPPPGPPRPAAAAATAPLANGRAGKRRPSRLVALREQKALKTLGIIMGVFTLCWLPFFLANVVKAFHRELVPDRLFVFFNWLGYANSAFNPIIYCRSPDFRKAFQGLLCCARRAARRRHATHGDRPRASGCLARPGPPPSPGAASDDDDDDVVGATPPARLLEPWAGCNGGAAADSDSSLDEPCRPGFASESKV
Chain of Beta-2 adrenergic receptor (Homo sapiens) (P07550 whole entry, looked up): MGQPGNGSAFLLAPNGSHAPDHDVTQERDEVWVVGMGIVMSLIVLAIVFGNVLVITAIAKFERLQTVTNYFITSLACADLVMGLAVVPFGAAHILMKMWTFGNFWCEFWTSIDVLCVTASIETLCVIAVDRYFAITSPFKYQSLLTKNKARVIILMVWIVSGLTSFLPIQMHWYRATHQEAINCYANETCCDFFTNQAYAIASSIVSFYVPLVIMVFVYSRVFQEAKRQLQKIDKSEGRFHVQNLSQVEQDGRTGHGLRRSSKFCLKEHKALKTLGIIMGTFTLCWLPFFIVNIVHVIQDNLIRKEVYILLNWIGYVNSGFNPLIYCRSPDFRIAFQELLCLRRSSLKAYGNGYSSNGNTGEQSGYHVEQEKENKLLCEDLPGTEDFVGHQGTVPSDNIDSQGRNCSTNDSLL
Chain of Melanocortin receptor 4 (Homo sapiens) (P32245 whole entry): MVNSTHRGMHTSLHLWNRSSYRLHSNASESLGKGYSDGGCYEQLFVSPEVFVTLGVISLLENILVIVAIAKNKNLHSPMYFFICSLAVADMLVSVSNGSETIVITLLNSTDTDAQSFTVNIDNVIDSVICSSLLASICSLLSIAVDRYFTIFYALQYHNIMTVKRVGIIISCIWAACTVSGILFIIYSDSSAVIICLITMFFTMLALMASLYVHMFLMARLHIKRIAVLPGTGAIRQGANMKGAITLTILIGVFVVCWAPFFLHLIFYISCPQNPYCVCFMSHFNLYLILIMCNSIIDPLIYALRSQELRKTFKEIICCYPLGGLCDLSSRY
Chain of Muscarinic acetylcholine receptor M2 (Homo sapiens) (P08172 whole entry): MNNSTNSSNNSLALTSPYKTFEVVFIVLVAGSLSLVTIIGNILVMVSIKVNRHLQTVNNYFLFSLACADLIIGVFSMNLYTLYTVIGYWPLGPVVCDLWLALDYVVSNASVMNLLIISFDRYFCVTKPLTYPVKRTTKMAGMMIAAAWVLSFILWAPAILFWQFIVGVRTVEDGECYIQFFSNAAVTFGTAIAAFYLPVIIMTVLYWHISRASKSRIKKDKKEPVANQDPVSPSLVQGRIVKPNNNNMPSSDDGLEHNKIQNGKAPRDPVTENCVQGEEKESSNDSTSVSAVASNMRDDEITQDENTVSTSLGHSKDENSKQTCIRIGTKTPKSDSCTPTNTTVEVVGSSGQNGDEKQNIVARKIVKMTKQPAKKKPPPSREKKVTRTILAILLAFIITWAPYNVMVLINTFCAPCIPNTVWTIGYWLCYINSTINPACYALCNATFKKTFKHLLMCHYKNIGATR
Chain of 5-hydroxytryptamine receptor 7 (Homo sapiens) (P34969 whole entry): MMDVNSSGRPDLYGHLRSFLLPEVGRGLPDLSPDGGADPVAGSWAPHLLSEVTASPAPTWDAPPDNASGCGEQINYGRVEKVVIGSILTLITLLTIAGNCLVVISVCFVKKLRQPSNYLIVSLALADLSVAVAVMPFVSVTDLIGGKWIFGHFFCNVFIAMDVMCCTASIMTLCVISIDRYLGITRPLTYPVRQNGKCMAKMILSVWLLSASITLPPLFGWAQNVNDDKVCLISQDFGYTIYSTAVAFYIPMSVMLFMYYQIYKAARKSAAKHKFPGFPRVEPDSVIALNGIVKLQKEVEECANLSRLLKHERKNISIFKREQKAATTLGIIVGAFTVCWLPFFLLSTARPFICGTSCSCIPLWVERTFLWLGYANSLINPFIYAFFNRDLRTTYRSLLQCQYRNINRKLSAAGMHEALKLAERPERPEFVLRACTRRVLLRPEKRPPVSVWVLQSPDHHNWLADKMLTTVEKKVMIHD
Chain of Vasoactive intestinal polypeptide receptor 1 (Homo sapiens) (P32241 whole entry): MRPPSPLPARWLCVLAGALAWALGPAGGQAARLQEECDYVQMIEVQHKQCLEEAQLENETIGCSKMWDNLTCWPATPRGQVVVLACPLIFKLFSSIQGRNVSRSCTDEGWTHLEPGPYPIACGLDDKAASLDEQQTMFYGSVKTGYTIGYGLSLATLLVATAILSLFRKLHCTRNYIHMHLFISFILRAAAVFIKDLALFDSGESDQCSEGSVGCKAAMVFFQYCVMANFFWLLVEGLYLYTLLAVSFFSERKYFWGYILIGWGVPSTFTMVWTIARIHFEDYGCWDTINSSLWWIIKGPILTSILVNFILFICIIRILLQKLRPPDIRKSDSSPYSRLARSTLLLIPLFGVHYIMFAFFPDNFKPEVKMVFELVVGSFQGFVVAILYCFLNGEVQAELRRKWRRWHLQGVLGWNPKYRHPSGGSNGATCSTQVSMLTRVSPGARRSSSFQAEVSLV

CN(C)CCC(c1ccc(Cl)c(Cl)c1)N1CCOCC1 (stereo not drawn)
inhibition [1]: 93.6%
Activity (Salmonella typhimurium [2]): 36
Activity (Salmonella typhimurium [3]): 87
IC50 [4]: 478 nM
inhibition (Rattus norvegicus [5]): Dose-dependent effect
inhibition in vivo at 5 mg/kg (Rattus norvegicus [6]): 31%
survival at 336 h [7]: 40%
AUC [8]: 61 ng·h/mL
MRT [9]: 3.05 h
Tmax [10]: 0.5 h
Cmax [11]: 48.5 ng/mL
concentration at 2 h [12]: 10.9 ng/mL
concentration at 4 h [13]: 3.7 ng/mL
Kp at 1 h [14]: 12.7
Kp at 4 h [15]: 11.4
inhibition [16]: 2.6%
inhibition [17]: 11%
inhibition [18]: 4.9%
inhibition [19]: -9.5%
inhibition [20]: 2.2%
inhibition [21]: 0.8%
inhibition [22]: 45.6%
inhibition [23]: 17.7%
inhibition [24]: -7%
inhibition [25]: -0.8%
inhibition [26]: 0.7%
inhibition [27]: 8.9%
inhibition [28]: 2.2%
inhibition [29]: 3.3%
inhibition (Homo sapiens [30]): -3.8%
inhibition (Homo sapiens [31]): 40.1%
clearance [32]: 100 mL/min/kg
concentration at 0.25 h [33]: 925 ng/mL
